Consider eleven molecules from ChEMBL document CHEMBL1817582, “Optimization of the in vitro cardiac safety of hydroxamate-based histone deacetylase inhibitors” (J Med Chem, 2011).

The nature of data set [1]: Metabolic stability in plasma of nude mouse xenografted with human HCT116 cells assessed as compound remaining after 3 hrs. Format: ADME, cell-free, HCT-116. As to conditions: read-out: Stability. Summed up: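 Compound incubated in mouse plasma for three hours; percentage of compound remaining measured.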
For orientation: Xenograft models place foreign cells or tissue in a host animal.

Data set [2] deals with Rattus norvegicus. In words: AUC in Sprague-Dawley rat at 5 mg/kg, iv. On the set-up: dose 5 mg/kg, route intravenous. The conditions noted are these: in vivo. Format: ADME, organism-based, Plasma. Put shortly:
(§1)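 Pharmacokinetics in naive Sprague-Dawley rats and in HCT116 tumor-bearing nude mice after single iv or oral dosing. Parameters reported as means: AUC, clearance, Vss, half-life, Cmax and oral bioavailability (F%).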

Data set [3] relates to Rattus norvegicus. In words: AUC in Sprague-Dawley rat at 10 mg/kg, po. Format: ADME, organism-based, Plasma. As to conditions: in vivo. Further details: dose 10 mg/kg, route oral. Summed up: as §1
Data set [4] can be described thus: Clearance in Sprague-Dawley rat at 5 mg/kg, iv. On the set-up: dose 5 mg/kg, route intravenous. Type of data set: ADME, organism-based. The conditions noted are these: in vivo. Summed up:
as §1

Data set [5] in a line: Volume of distribution at steady state in Sprague-Dawley rat at 5 mg/kg, iv. Format: ADME, organism-based. On the set-up: dose 5 mg/kg, route intravenous. The conditions noted are these: in vivo, read-out: Vdss. Summed up: as §1
Data set [6] is described as follows: Half life in Sprague-Dawley rat at 5 mg/kg, iv. Format: ADME, organism-based. The conditions noted are these: in vivo. On the set-up: dose 5 mg/kg, route intravenous. Put shortly: as §1
Data set [7] is described as follows: Cmax in Sprague-Dawley rat at 10 mg/kg, po. Format: ADME, organism-based. As to conditions: in vivo. On the set-up: dose 10 mg/kg, route oral. Summed up: as §1
In data set [8] the test system is Rattus norvegicus. Kind of data set: Oral bioavailability in Sprague-Dawley rat at 10 mg/kg. Format: ADME, organism-based. As to conditions: in vivo. Put shortly:
as §1

Data set [9] is described as follows: AUC in nude mouse xenografted with human HCT116 cells at 5 mg/kg, iv. Further details: dose 5 mg/kg, route intravenous. Type of data set: ADME, organism-based, HCT-116. As to conditions: in vivo. Summed up:
as §1

The nature of data set [10]: AUC in nude mouse xenografted with human HCT116 cells at 20 mg/kg, po. Format: ADME, organism-based, HCT-116. Further details: dose 20 mg/kg, route oral. As to conditions: in vivo. Put shortly: as §1
The nature of data set [11]: Clearance in nude mouse xenografted with human HCT116 cells at 5 mg/kg, iv. Type of data set: ADME, organism-based, HCT-116. On the set-up: dose 5 mg/kg, route intravenous. As to conditions: in vivo. Summed up: as §1
The nature of data set [12]: Volume of distribution at steady state in nude mouse xenografted with human HCT116 cells at 5 mg/kg, iv. Type of data set: ADME, organism-based, HCT-116. The conditions noted are these: in vivo, read-out: Vdss. Further details: dose 5 mg/kg, route intravenous. Put shortly:
as §1

A short description of data set [13]: Half life in nude mouse xenografted with human HCT116 cells at 5 mg/kg, iv. Format: ADME, organism-based, HCT-116. On the set-up: dose 5 mg/kg, route intravenous. As to conditions: in vivo. Put shortly:
as §1

Data set [14] can be described thus: Cmax in nude mouse xenografted with human HCT116 cells at 20 mg/kg, po. Format: ADME, organism-based, HCT-116. Further details: dose 20 mg/kg, route oral. As to conditions: in vivo. Put shortly:
as §1

The nature of data set [15]: Oral bioavailability in nude mouse xenografted with human HCT116 cells at 20 mg/kg. Type of data set: ADME, organism-based, HCT-116. As to conditions: in vivo. Summed up:
as §1

A short description of data set [16]: AUC in Sprague-Dawley rat at 2 mg/kg, iv. Type of data set: ADME, organism-based. On the set-up: dose 2 mg/kg, route intravenous. As to conditions: plasma. Put shortly: as §1
Data set [17] in a line: Clearance in Sprague-Dawley rat at 2 mg/kg, iv. Format: ADME, organism-based. Further details: dose 2 mg/kg, route intravenous. The conditions noted are these: in vivo. Summed up: as §1
Data set [18] can be described thus: Volume of distribution at steady state in Sprague-Dawley rat at 2 mg/kg, iv. On the set-up: dose 2 mg/kg, route intravenous. As to conditions: in vivo, read-out: Vdss. Type of data set: ADME, organism-based. Put shortly: as §1
Data set [19] can be described thus: Half life in Sprague-Dawley rat at 2 mg/kg, iv. Type of data set: ADME, organism-based. As to conditions: in vivo. Further details: dose 2 mg/kg, route intravenous. Summed up: as §1
Data set [20] is described as follows: Solubility of compound at pH 6.8. Type of data set: physicochemical. The conditions noted are these: buffer.
A further data set concerns Canis familiaris. In words: Plasma concentration in dog at 150 mg/kg, po administered as single dose. Further details: dose 150 mg/kg, route oral. The conditions noted are these: in vivo. Format: ADME, organism-based, Canis lupus familiaris.
The subject of the next data set is Homo sapiens. In words: Plasma concentration in human at 800 mg, po administered as single dose. As to conditions: in vivo.
Data set [21] in a line: Dissociation constant, pKa of the compound. Type of data set: physicochemical.

On to `CC(C)N(CCc1c(C(C)(C)O)[nH]c2ccccc12)Cc1ccc(/C=C/C(=O)NO)cc1`, for which the remaining at 3 h in [1] is 54%. In addition, the AUC (usually the area under the concentration-time curve, a measure of exposure) with Rattus norvegicus [2] was 1.307 µM·h; with Rattus norvegicus [3], 0.336 µM·h; in data set [9], 0.463 µM·h; in data set [10] it was 0.0653 µM·h. In addition, the results for the clearance in [4] and in [11] were 66 mL/min/kg and 176 mL/min/kg, respectively. Moreover, the Vd turned out to be 7 L/kg in data set [5] and 5.9 L/kg in data set [12]. Moreover, the half-life – broadly, the time in which the quantity being followed falls by half – in data set [6] was 1.3 h; in [13], 1 h. Also, the Cmax – broadly, the highest concentration seen after dosing – in [7] stood at 204 nM; in data set [14] it was 56 nM. In addition, the F with Rattus norvegicus [8] is recorded as 5%. Besides, the bioavailability (in general, the share of a dose that reaches the circulation, judged against a reference dose that is usually intravenous) in [15] stood at 4%.

For `Cc1nn2ccccc2c1CCNCc1ccc(/C=C/C(=O)NO)cc1`, the AUC turned out to be 2.56 µM·h in [16], 5.1 µM·h in data set [9] and 0.362 µM·h in [10]. Also, the clearance – broadly, a measure of how efficiently the substance is removed, as volume per time – in [17] is 36.5 mL/min/kg; in [11], 46.4 mL/min/kg. The Vd amounted to 1.99 L/kg in data set [18] and 1.46 L/kg in [12]. Moreover, the half-life in [19] was 0.915 h; in data set [13], 1.44 h. In data set [20], the solubility (as a rule, the dissolved amount per volume that the medium holds) is over 1000 µg/mL. Further, the Cmax in data set [7] was 61 nM; in data set [14], 202 nM. This molecule also showed a bioavailability in data set [15] of 2%.

For `O=C(CCCCCCC(=O)Nc1ccccc1)NO` [VORINOSTAT], the concentration with Canis familiaris was 960 nM; with Homo sapiens it was 1580 nM.

With `O=C(/C=C/c1ccc(CN(CCO)CCc2c[nH]c3ccccc23)cc1)NO` [DACINOSTAT], the pKa (in general, the negative logarithm of the acid dissociation constant) in data set [21] amounted to 7.5.

On to `O=C(/C=C/c1ccc(CN(CCc2c[nH]c3ccccc23)CC(F)(F)F)cc1)NO`, for which, in [21], the pKa stood at 3.2.

Consider `Cc1[nH]c2ccccc2c1CCN(Cc1ccc(/C=C/C(=O)NO)cc1)CC(F)F`, for which the pKa in data set [21] was determined as 4.65.

Turning to `CC(C)(C)c1[nH]c2ncccc2c1CCNCc1ccc(/C=C/C(=O)NO)cc1`, the AUC in [9] stood at 2.44 µM·h; in data set [10], 0.474 µM·h. This molecule showed a clearance in data set [11] of 95 mL/min/kg. Moreover, in [12], the Vd amounted to 4.5 L/kg. The same molecule showed a half-life in [13] of 3.3 h. This molecule came in with a Cmax in [14] of 849 nM. Further, the bioavailability in [15] is 4%.

`O=C(/C=C/c1ccc(CNCCc2c[nH]c3ccccc23)cc1)NO` displayed a pKa in [21] of 7.65.

`CCCN(CCc1c[nH]c2ccccc12)Cc1ccc(/C=C/C(=O)NO)cc1` registered a pKa in data set [21] of 7.9.

Consider `O=C(/C=C/c1ccc(CN(CCc2c[nH]c3ccccc23)CCC(F)(F)F)cc1)NO`, for which, in [21], the pKa turned out to be 4.75.

For the molecule `Cc1[nH]c2ccccc2c1CCN(CCC(F)F)Cc1ccc(/C=C/C(=O)NO)cc1`, in data set [21], the pKa was 5.8.
